The record followed here is PubChem BioAssay.

Unmarked numbers belong to inactive results. Records with an inconclusive call do not appear. Activity calls are given as the source filed them.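 Rule for the calls, unless noted: active = inhibition over a set limit, the all-compound mean plus 3 SD, in both replicate runs; inconclusive = over that limit in just one replicate run; inactive = at or under that limit in both runs.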

Assay [1] can be described thus: OD615 S. cerevisiae growth inhibition, permissive medium, pilot counter-assay, permissive growth control for S. cerevisiae lifespan shortening project (AID 705;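 active = growth inhibition above 25% in both replicates, a cutoff set 3 SD above the mean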). The conditions noted are these: OD615, 24 h, at 10 µM, stronger effect = higher value. In a few lines:
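System: Engineered DeaD yeast | Buffer or medium: SC raffinose/galactose permissive medium | Incubation: Cells pre-grown 4 h, then 24 h compound exposure, 30 °C humidified | Measured by: Absorbance (optical density) at 615 nm | Read-out: Reduction in yeast growth (OD615)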

A short description of assay [2]: Restrictive medium S. cerevisiae growth inhibition, OD615, pilot screen of yeast lifespan reduction project, restrictive growth control (AID 706;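 active = growth inhibition above a set limit, 3 SD over mean compound inhibition, in both replicates, cut at about 43% in these data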;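 note: modified DeaD lifespan yeast strain shifted to restrictive glucose medium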). As to conditions: OD615, 48 h, at 10 µM, stronger effect = higher value. An outline of the steps:
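Material: modified S. cerevisiae; Medium: glucose-based CSMM-D restrictive medium; Compound dosing: one concentration, 10 µM final, 0.25% DMSO; Incubation: 48 h compound exposure at 30 °C; Measured by: OD615.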

Assay [3] can be described thus: viability gain of MRP-1-high H69AR cells under doxorubicin, pilot screen, MRP-1 activator project, CellTiter-Glo, duplicate (AID 807;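 active = viability increase at or above a cutoff of the median across tested compounds plus 3 SD, cut at about 8.5% in these data, passing the limit was not always enough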;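 note: compound pretreatment 18-22 h then 72 h combined with doxorubicin; 0% = doxorubicin alone and 100% = vehicle without doxorubicin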). The conditions noted are these: H69AR viability with doxorubicin, CellTiter-Glo luminescence; at 10 µM; stronger effect = higher value. Background: ATP-based viability assays read luminescence as a measure of living cells.
A short description of assay [4]: growth suppression of beta-catenin knockout HCT116, pilot screen, human colon tumor cells (AID 823;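 active = cell viability at or below a set limit in both duplicate runs, the limit being the all-compound median minus 4 SD, cut at about 23% in these data, passing the limit was not always enough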;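 note: 0% = wells killed by 20 µM Hyamine and 100% = untreated DMSO cell wells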). As to conditions: CellTiter-Glo, 60 h, at 10 µM, stronger effect = lower value.
Assay [5] can be described thus: growth suppression of PTEN-deleted HCT116, pilot screen, cell-based, HCT116 clonal line, CellTiter-Glo (AID 824;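 active = viability at or below 27.92% in each of two runs, the all-compound median minus 4 SD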;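 note: 0% = 20 µM Hyamine control and 100% = vehicle cell control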). As to conditions: 60 h, at 10 µM, stronger effect = lower value.
A short description of assay [6]: inhibitors of the yeast RAM network, pilot screen, dse1pr::URA3 reporter, 5-FOA selection (AID 869).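 Note: 0% = DMSO wells with no growth and 100% = 10 µM 1-NA-PP1 with full growth; RAM network block rescues cells from 5-FOA so hits raise OD615 growth.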 As to conditions: S. cerevisiae dse1pr::URA3 5-FOA growth, OD615, 2 d; at 10 µM; stronger effect = higher value; strain carries analog-sensitive mutant Cbk1 kinase.
Assay [7] in a line: RAM signaling pathway blockade in yeast – S. cerevisiae, Pdr1DBD-CYC8 efflux-inhibited sensitized strain, primary screen (AID 1298;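 active = RAM network inhibition above 8.4% in each of two replicates, 3 SD over the compound average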;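 note: 0% = DMSO untreated cells without growth and 100% = 10 µM 1-NA-PP1 full growth; higher means more yeast growth rescued from 5-FOA killing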). As to conditions: S. cerevisiae cbk1-as DSE1-URA3 strain, 5-FOA growth OD615, 2 d; at 50 µM; stronger effect = higher value.

With `CCOc1ccccc1CNS(=O)(=O)c1ccc2c(c1)oc(=O)n2C`, the growth inhibition in assay [1] is -8.67%; in assay [2] it was -0.955%. Moreover, the viability increase in assay [3] is -1.75%. For the same compound, the viability – broadly, a read-out of living cells in per cent, often relative to untreated cells – in assay [4] is 102%; in assay [5], 94%. For the same compound, the inhibition (commonly the change of the read-out against control, counted positive when it falls) in assay [6] is -0.575%. For the same compound, the RAM network inhibition in assay [7] was 1.03%.

Consider `COc1ccccc1N1CCN(c2cc(C)nc3nc(C)nn23)CC1`, for which the values for the growth inhibition in assay [1] and in assay [2] were -9.41% and -13.6%, respectively. Further, the viability increase in assay [3] was -4.75%. For the same compound, the viability in assay [4] is 85.7%; in assay [5] it was 83.6%. Further, in assay [6], the inhibition was 2.03%. In addition, the RAM network inhibition in assay [7] was -0.21%.

As for `Cc1ccc2oc(=O)c3cnn(CC(=O)N4CCCCCC4)c3c2c1`, the growth inhibition is -11% in assay [1] and -0.055% in assay [2]. Further, the viability increase in assay [3] was -3.69%. Besides, the results for the viability in assay [4] and in assay [5] were 82.8% and 89.1%, respectively. Moreover, in assay [6], the inhibition is 1.46%. Moreover, the RAM network inhibition in assay [7] is 2.05%.

Consider `Cc1cc(C)n(/N=C/c2cccc(O)c2)c(=O)c1C(N)=O`, for which the growth inhibition was -22.8% in assay [1] and -22.5% in assay [2]. For the same compound, the viability increase in assay [3] is 1.95%. Further, the viability in assay [4] is 99.7%; in assay [5], 100%. Also, the inhibition in assay [6] is 0.485%. For the same compound, in assay [7], the RAM network inhibition was 4.4%.

Take `Cc1ccc(Cn2nnc3c(=O)n(CC(=O)c4ccccc4)cnc32)cc1`: the figures for the growth inhibition in assay [1] and in assay [2] were -5.55% and -9.49%, respectively. For the same compound, the viability increase in assay [3] was -2.92%. Further, the viability in assay [4] is 96.7%; in assay [5] it was 91.5%. Besides, in assay [6], the inhibition was 3.42%. Moreover, the RAM network inhibition in assay [7] was 5.01%.

For `Cc1noc(NS(=O)(=O)c2ccc(NC(=O)CSc3nc4c(cc3C#N)CCC4)cc2)c1C`, the growth inhibition is 4.79% in assay [1] and 48% (active) in assay [2]. Moreover, in assay [3], the viability increase is 1.01%. Further, the results for the viability in assay [4] and in assay [5] were 107% and 98.3%, respectively. In addition, the inhibition in assay [6] is 0.805%. Besides, the RAM network inhibition in assay [7] was 8.22%.

For `CC(=NCCN1CCOCC1)C1=C(O)c2ccccc2C1=O`, the growth inhibition was -5.16% in assay [1] and -12.6% in assay [2]. The viability increase in assay [3] is -1.7%. In addition, the results for the viability in assay [4] and in assay [5] were 103% and 100%, respectively. For the same compound, the inhibition in assay [6] is 1.3%. Also, in assay [7], the RAM network inhibition is -0.73%.

For `O=S(=O)(NCc1cccnc1)c1ccc(Cl)c(Cl)c1`, the values for the growth inhibition in assay [1] and in assay [2] were -0.945% and -19.6%, respectively. In assay [3], the viability increase is -0.3%. For the same compound, the viability is 98.9% in assay [4] and 93.8% in assay [5]. The inhibition in assay [6] was 0.75%. The RAM network inhibition in assay [7] is 4.18%.

`CC(=O)N1CCc2c(sc(NC(=O)c3ccc4c(c3)OCCO4)c2C#N)C1`: the growth inhibition was -0.37% in assay [1] and -8.73% in assay [2]. Also, the viability increase in assay [3] was -6.36%. Moreover, the results for the viability in assay [4] and in assay [5] were 35% and 35.4%, respectively. For the same compound, in assay [6], the inhibition is 2.62%. For the same compound, the RAM network inhibition in assay [7] was 4.02%.

As for `COc1ccc(N2C(=O)CCC(C(=O)Nc3ccccn3)C2c2ccc(OC)c(OC)c2)cc1` (centres undefined), the growth inhibition was 0.15% in assay [1] and -9.93% in assay [2]. Also, the viability increase in assay [3] is -0.12%. The figures for the viability in assay [4] and in assay [5] were 96.2% and 96.9%, respectively. For the same compound, the inhibition in assay [6] is 1.64%. Besides, the RAM network inhibition in assay [7] was 0.04%.

With `CC1(C)CC2CC(C)(CN2C(=O)c2cc(-c3ccccc3O)on2)C1` (centres undefined), the growth inhibition in assay [1] was -11.4%; in assay [2], -4.57%. For the same compound, the viability increase in assay [3] was -5.87%. For the same compound, the values for the viability in assay [4] and in assay [5] were 75.5% and 61.9%, respectively. In addition, the inhibition in assay [6] was 2.44%. In addition, in assay [7], the RAM network inhibition was 6.15%.

Consider `CCOCCCNC(=O)C(c1ccc(OC)cc1)N(Cc1ccc2c(c1)OCO2)C(=O)CNC(C)=O` (centres undefined), for which the growth inhibition was -6.78% in assay [1] and 3.73% in assay [2]. The viability increase in assay [3] was 2.19%. For the same compound, the viability was 104% in assay [4] and 107% in assay [5]. Besides, in assay [6], the inhibition was 1.34%. In assay [7], the RAM network inhibition is 4.4%.

For `CC(=NCCc1ccccc1)C1=C(O)CSC1=O`, the growth inhibition in assay [1] was -3.27%; in assay [2] it was -6.07%. Besides, the viability increase in assay [3] was -1.75%. Besides, the viability in assay [4] is 99.4%; in assay [5] it was 96.3%. In assay [6], the inhibition is 0.97%. For the same compound, the RAM network inhibition in assay [7] is 1%.

As to `O=C(C1CCN(S(=O)(=O)c2ccc(F)cc2)CC1)N1CCOCC1`, the growth inhibition in assay [1] was -6.2%; in assay [2], -6.82%. Besides, the viability increase in assay [3] was 0.84%. Further, the viability in assay [4] and in assay [5] was 103% throughout. In addition, in assay [6], the inhibition is 2.23%. The RAM network inhibition in assay [7] is 1.75%.

For `O=C(CS(=O)(=O)c1cn(Cc2ccccc2Cl)c2ccccc12)N1CCOCC1`, the growth inhibition in assay [1] is -3.44%; in assay [2], 2.78%. In assay [3], the viability increase was -4.39%. Also, the viability in assay [4] was 79%; in assay [5], 76%. Besides, the inhibition in assay [6] is 3.23%. In assay [7], the RAM network inhibition is 5.08%.

`COc1cccc(CNC(=O)Cn2cc3c(n2)CCCC3)c1`: the growth inhibition was -7.1% in assay [1] and 4.65% in assay [2]. Also, in assay [3], the viability increase is 0.16%. Besides, the values for the viability in assay [4] and in assay [5] were 100% and 93.2%, respectively. Moreover, the inhibition in assay [6] is 1.44%. The RAM network inhibition in assay [7] was 3.05%.

On to `CC(=O)c1ccc(NC(=O)CSc2nnc(Cn3c(=O)sc4ccccc43)n2C)cc1`, for which the growth inhibition in assay [1] is -0.18%; in assay [2], 14.4%. Moreover, the viability increase in assay [3] was -1.49%. For the same compound, the viability in assay [4] was 100%; in assay [5], 101%. For the same compound, the inhibition in assay [6] is 0.83%. Moreover, the RAM network inhibition in assay [7] was 3.42%.
